Measurements from PMC5074691 (Cell reports, 2016).
Where a chain is given by its changes, count along the chain named. Names may count otherwise. No end group written: not given here.

Legend:
[1] = target: MORC3 CW domain (wild type, GST tag cleaved) (human); test: other fluorescence titration
MORC3 His-ATPase-CW = test: ATPase assay; assay type: biochemical, human; details: with DNA
Summary of the method: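 Human MORC3 His-ATPase-CW (aa 1–455), expressed in E. coli Rosetta2(DE3) pLysS, Ni-NTA purified in HEPES buffers, used at 1.5–3.0 μM. Run 20 min at 22 °C or 30 min at 30 °C, read at A360. SD from ≥3 experiments (two at 30 °C).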

Widom 601 DNA = test: EMSA with Widom 601 DNA; assay type: binding; details: 1 to 20 molar excess protein; 601 DNA (3 pM); 20 mM Tris-HCl pH 7.5, 150 mM NaCl, 2 mM DTT; 1 h, room temperature
Summary of the method: (§1)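 MORC3 His-ATPase (aa 1–392, E. coli-expressed, Ni-NTA purified) is titrated onto the nucleic acid substrate; for 601 DNA, His-ATPase-CW (aa 1–455) is also tested. Mixtures run on 5% polyacrylamide gels in 0.2x TB at 150 V for 1 h on ice, then are stained with ethidium bromide and imaged.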

[2] = target: T1, MORC3 CW domain (residues 407-455), crystallised (human, UniProt Q14149 407-455); test: crystal structure
T1 chain (looked up): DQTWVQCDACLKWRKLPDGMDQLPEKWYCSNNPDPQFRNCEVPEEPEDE

[3] = system: nuclear bodies (NBs) in HeLa cells; test: Confocal immunofluorescence of FLAG-tagged MORC3; assay type: cell-based; details: 48 h post transfection, anti-FLAG
Summary of the method: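 HeLa in DMEM/10% FBS/penicillin-streptomycin grown on chamber slides, transiently transfected (TurboFect) with WT or CW-mutant 3xFLAG-MORC3 (C416S, C416A, W419A). At 48 h: cold methanol fixation (−20°C, 10 min), 1% BSA block 30 min, anti-FLAG 1:200 for 1 h at 25°C, then Alexa Fluor 647 secondary 1:1000 for 1 h. DAPI mount; confocal imaging with 100X objective.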

chromatin in HeLa cells = test: Chromatin association assay; assay type: cell-based; details: 48 h post transfection, fractionation and immunoblot
Summary of the method: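 HeLa cells (DMEM, 10% FBS, pen/strep) are transfected with full-length human N-terminal 3xFLAG-MORC3, WT or CW mutants, and trypsinized at 48 h. The washed chromatin pellet is nuclease-solubilized. Fractions (1–5 µg) are immunoblotted for FLAG, β-tubulin and H3.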

MORC3-CW E453A (human) = test: ITC
[4] = system: reconstituted nucleosome core particles (NCPs); test: EMSA with nucleosome core particles; assay type: binding; details: 1 to 20 molar excess protein; NCPs (3 pM); 20 mM Tris-HCl pH 7.5, 150 mM NaCl, 2 mM DTT; 1 h, room temperature
Summary of the method: as §1

MORC3-CW E453A = test: 1H,15N TROSY/HSQC NMR titration and competition on MORC3-CW E453A; assay type: binding, human

## histone H3K4me1 peptide
[1]
  Kd: 740 nM

## histone H3K4me3 peptide (residues 1-12 of H3) (from UniProt P68431 2-13)
[1]
  Kd: 640 nM

## histone H3K4me2 peptide
[1]
  Kd: 670 nM

B1: His-ATPase-CW: MORC3 construct harboring linked ATPase and CW domains (aa 1-455), His-tagged (protein)
chain: MAAQPPRGIRLSALCPKFLHTNSTSHTWPFSAVAELIDNAYDPDVNAKQIWIDKTVINDHICLTFTDNGNGMTSDKLHKMLSFGFSDKVTMNGHVPVGLYGNGFKSGSMRLGKDAIVFTKNGESMSVGLLSQTYLEVIKAEHVVVPIVAFNKHRQMINLAESKASLAAILEHSLFSTEQKLLAELDAIIGKKGTRIIIWNLRSYKNATEFDFEKDKYDIRIPEDLDEITGKKGYKKQERMDQIAPESDYSLRAYCSILYLKPRMQIILRGQKVKTQLVSKSLAYIERDVYRPKFLSKTVRITFGFNCRNKDHYGIMMYHRNRLIKAYEKVGCQLRANNMGVGVVGIIECNFLKPTHNKQDFDYTNEYRLTITALGEKLNDYWNEMKVKKNTEYPLNLPVEDIQKRPDQTWVQCDACLKWRKLPDGMDQLPEKWYCSNNPDPQFRNCEVPEEPEDE
modifications: left off: His tag, end not stated, kept
MORC3 His-ATPase-CW
  effect of linked CW on rate of hydrolysis in the presence of DNA: considerably decreased the rate of hydrolysis in the presence of DNA
Widom 601 DNA
  DNA binding by EMSA: impaired

## ARTK(Me3)QTARKSTG (peptide, UniProt P68431 2-13, looked up) [histone H3K4me3 peptide (residues 1-12 of H3)]
[2]
  binding result: binds

B2: WT FLAG-MORC3: FLAG-tagged full length wild-type MORC3 (protein, UniProt Q14149 1-939, looked up)
chain: MAAQPPRGIRLSALCPKFLHTNSTSHTWPFSAVAELIDNAYDPDVNAKQIWIDKTVINDHICLTFTDNGNGMTSDKLHKMLSFGFSDKVTMNGHVPVGLYGNGFKSGSMRLGKDAIVFTKNGESMSVGLLSQTYLEVIKAEHVVVPIVAFNKHRQMINLAESKASLAAILEHSLFSTEQKLLAELDAIIGKKGTRIIIWNLRSYKNATEFDFEKDKYDIRIPEDLDEITGKKGYKKQERMDQIAPESDYSLRAYCSILYLKPRMQIILRGQKVKTQLVSKSLAYIERDVYRPKFLSKTVRITFGFNCRNKDHYGIMMYHRNRLIKAYEKVGCQLRANNMGVGVVGIIECNFLKPTHNKQDFDYTNEYRLTITALGEKLNDYWNEMKVKKNTEYPLNLPVEDIQKRPDQTWVQCDACLKWRKLPDGMDQLPEKWYCSNNPDPQFRNCEVPEEPEDEDLVHPTYEKTYKKTNKEKFRIRQPEMIPRINAELLFRPTALSTPSFSSPKESVPRRHLSEGTNSYATRLLNNHQVPPQSEPESNSLKRRLSTRSSILNAKNRRLSSQFENSVYKGDDDDEDVIILEENSTPKPAVDHDIDMKSEQSHVEQGGVQVEFVGDSEPCGQTGSTSTSSSRCDQGNTAATQTEVPSLVVKKEETVEDEIDVRNDAVILPSCVEAEAKIHETQETTDKSADDAGCQLQELRNQLLLVTEEKENYKRQCHMFTDQIKVLQQRILEMNDKYVKKETCHQSTETDAVFLLESINGKSESPDHMVSQYQQALEEIERLKKQCSALQHVKAECSQCSNNESKSEMDEMAVQLDDVFRQLDKCSIERDQYKSEVELLEMEKSQIRSQCEELKTEVEQLKSTNQQTATDVSTSSNIEESVNHMDGESLKLRSLRVNVGQLLAMIVPDLDLQQVNYDVDVVDEILGQVVEQMSEISST
modifications: full-length FLAG tag
[3]
  nuclear localization: localized to NBs
Chromatin in HeLa cells
  association with chromatin: purifies in the chromatin and soluble fractions

B3: C416S: FLAG-tagged MORC3 mutant in CW domain that disrupts the CW structure (protein, UniProt Q14149 1-939, looked up, variant C416S)
chain: B2 chain with C416S
modifications: full-length FLAG tag
Chromatin in HeLa cells
  association with chromatin: did not associate with chromatin and were found only in the soluble fractions

B4: C416A: FLAG-tagged MORC3 mutant in CW domain that disrupts the CW structure (protein, UniProt Q14149 1-939, looked up, variant C416A)
chain: B2 chain with C416A
modifications: full-length FLAG tag
[3]
  nuclear localization: diffused throughout the nucleus
Chromatin in HeLa cells
  association with chromatin: did not associate with chromatin and were found only in the soluble fractions

B5: W419A: FLAG-tagged MORC3 mutant that abrogates binding to the histone H3 tail (protein, UniProt Q14149 1-939, looked up, variant W419A)
chain: B2 chain with W419A
modifications: full-length FLAG tag
[3]
  nuclear localization: diffused throughout the nucleus
Chromatin in HeLa cells
  association with chromatin: did not associate with chromatin and were found only in the soluble fractions

B6: MORC3 His-ATPase domain (aa 1-392) (domain or fragment)
chain: MAAQPPRGIRLSALCPKFLHTNSTSHTWPFSAVAELIDNAYDPDVNAKQIWIDKTVINDHICLTFTDNGNGMTSDKLHKMLSFGFSDKVTMNGHVPVGLYGNGFKSGSMRLGKDAIVFTKNGESMSVGLLSQTYLEVIKAEHVVVPIVAFNKHRQMINLAESKASLAAILEHSLFSTEQKLLAELDAIIGKKGTRIIIWNLRSYKNATEFDFEKDKYDIRIPEDLDEITGKKGYKKQERMDQIAPESDYSLRAYCSILYLKPRMQIILRGQKVKTQLVSKSLAYIERDVYRPKFLSKTVRITFGFNCRNKDHYGIMMYHRNRLIKAYEKVGCQLRANNMGVGVVGIIECNFLKPTHNKQDFDYTNEYRLTITALGEKLNDYWNEMKVKKNTE
MORC3-CW E453A (human)
  Kd: 9000 nM
  stoichiometry N: 1

B7: His-ATPase: His-tagged isolated ATPase domain of MORC3 (aa 1-392) (protein)
chain: B6 chain
modifications: left off: His tag, end not stated, kept
[4]
  NCP binding by EMSA: resulted in a shift of the DNA and/or NCP bands
MORC3-CW E453A; 10 mM HEPES pH 7.4, 100 mM NaCl, 1 mM TCEP, 7% D2O, 298K
  chemical shift perturbation / complex formation in TROSY: Substantial chemical shift perturbations
MORC3-CW E453A; His-ATPase titrated into CW E453A:H3K4me0 (1:4), 10 mM HEPES pH 7.4
  displacement of H3K4me0 from CW E453A:H3K4me0 complex: could not efficiently displace H3K4me0
Widom 601 DNA
  DNA binding by EMSA: resulted in a shift of the DNA and/or NCP bands
